Calls of active or inactive are those of the source. The calls are words filed in the database; no cut-off is given here.
What was measured:
Oryza sativa = experiment: Inhibition of rice alpha-glucosidase assessed as D-glucose release at 1000 uM after 10 mins by Glucose B-test
Procedure, shortened: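 Rice α-glucosidase was assayed with maltose as substrate at the enzyme's optimum pH. Incubation with inhibitor was 10 min at 37 °C. Released D-glucose was determined colorimetrically by Glucose B-test.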

[1] = target: Lysosomal alpha-glucosidase (Rattus norvegicus) (UniProt Q6P7A9); experiment: Inhibition of rat intestinal maltase assessed as D-glucose release at 1000 uM after 30 mins by Glucose B-test
Procedure, shortened: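 Brush border membranes from rat small intestine served as the enzyme source, with maltose substrate at pH 5.8. Incubation with inhibitor was 30 min at 37 °C. Released D-glucose was measured colorimetrically by Glucose B-test.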

[2] = target: Oligo-1,6-glucosidase IMA1 (Saccharomyces cerevisiae S288c) (UniProt P53051); experiment: Inhibition of yeast alpha-glucosidase assessed as p-nitrophenol release at 1000 uM after 30 mins measured spectrometrically at 400 nm
[3] = Inhibition of Penicillium decumbens alpha-L-rhamnosidase assessed as p-nitrophenol release after 30 mins by spectrophotometry
Procedure, shortened: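 Penicillium decumbens enzyme assayed at pH 4.5 with the appropriate p-nitrophenyl glycoside. Substrate, diluted enzyme and inhibitor were incubated 30 min at 37 °C, then stopped with 400 mM Na2CO3. Released p-nitrophenol was read at 400 nm.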

[4] = target: T1, Beta-mannosidase (Rattus norvegicus) (UniProt Q4FZV0); experiment: Inhibition of rat epididymis beta-mannosidase assessed as p-nitrophenol release at 1000 uM after 30 mins by spectrophotometry
T1 sequence (whole entry): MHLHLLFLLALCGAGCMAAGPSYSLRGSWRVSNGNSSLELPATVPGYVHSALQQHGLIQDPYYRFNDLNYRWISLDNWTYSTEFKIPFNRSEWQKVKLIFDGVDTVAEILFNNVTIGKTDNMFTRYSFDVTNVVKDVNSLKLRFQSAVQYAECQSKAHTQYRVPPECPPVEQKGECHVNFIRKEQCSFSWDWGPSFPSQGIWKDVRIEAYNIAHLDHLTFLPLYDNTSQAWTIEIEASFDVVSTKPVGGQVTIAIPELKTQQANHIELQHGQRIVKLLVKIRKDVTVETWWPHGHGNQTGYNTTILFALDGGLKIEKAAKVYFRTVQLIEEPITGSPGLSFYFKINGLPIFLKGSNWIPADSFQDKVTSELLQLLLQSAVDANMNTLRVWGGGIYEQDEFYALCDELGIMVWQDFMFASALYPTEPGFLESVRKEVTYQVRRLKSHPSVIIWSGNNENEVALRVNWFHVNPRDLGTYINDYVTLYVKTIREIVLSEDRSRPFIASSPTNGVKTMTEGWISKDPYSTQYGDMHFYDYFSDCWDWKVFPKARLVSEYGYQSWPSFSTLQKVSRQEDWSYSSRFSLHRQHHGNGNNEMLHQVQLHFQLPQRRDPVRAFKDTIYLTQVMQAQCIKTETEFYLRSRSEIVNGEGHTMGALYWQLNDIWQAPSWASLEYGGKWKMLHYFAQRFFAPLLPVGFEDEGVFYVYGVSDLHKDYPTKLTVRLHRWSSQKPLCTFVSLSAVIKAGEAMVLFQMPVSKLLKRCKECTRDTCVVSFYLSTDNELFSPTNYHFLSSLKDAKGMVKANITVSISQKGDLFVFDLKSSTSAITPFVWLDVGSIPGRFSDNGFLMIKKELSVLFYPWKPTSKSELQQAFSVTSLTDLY
Procedure, shortened: (§1)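 p-Nitrophenyl glycoside substrates: Penicillium decumbens α-L-rhamnosidase at pH 4.5, bovine epididymis α-L-fucosidase at pH 5.5, bovine liver β-galactosidase at pH 6.8. β-Mannosidase came from rat epididymal fluid purified from epididymis, with p-nitrophenyl-β-D-mannoside at pH 5.2. Enzyme, substrate and inhibitor were incubated 30 min at 37 °C. The reaction was stopped with 400 mM Na2CO3, and p-nitrophenol was read at 400 nm.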

[5] = target: Lysosomal alpha-glucosidase (Rattus norvegicus) (UniProt Q6P7A9); experiment: Inhibition of rat liver lysosome alpha-glucosidase assessed as p-nitrophenol release at 1000 uM after 30 mins measured spectrometrically at 400 nm
[6] = target: T2, Tissue alpha-L-fucosidase (Bos taurus) (UniProt Q2KIM0); experiment: Inhibition of bovine epididymis alpha-L-fucosidase assessed as p-nitrophenol release at 1000 uM after 30 mins by spectrophotometry; procedure, shortened: as §1
T2 sequence (whole entry): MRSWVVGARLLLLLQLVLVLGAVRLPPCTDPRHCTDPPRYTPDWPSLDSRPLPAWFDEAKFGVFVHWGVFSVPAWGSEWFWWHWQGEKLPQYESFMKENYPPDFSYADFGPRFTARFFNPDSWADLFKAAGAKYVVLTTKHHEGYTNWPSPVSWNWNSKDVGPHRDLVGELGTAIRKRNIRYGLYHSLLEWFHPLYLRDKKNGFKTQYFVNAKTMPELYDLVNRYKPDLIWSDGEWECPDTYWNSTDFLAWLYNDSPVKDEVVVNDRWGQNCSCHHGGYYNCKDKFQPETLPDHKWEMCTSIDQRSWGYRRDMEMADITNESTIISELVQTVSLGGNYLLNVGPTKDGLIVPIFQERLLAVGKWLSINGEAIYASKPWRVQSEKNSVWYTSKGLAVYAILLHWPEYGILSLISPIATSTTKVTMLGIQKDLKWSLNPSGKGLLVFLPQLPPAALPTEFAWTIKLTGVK

Beta-glucosidase A = Beta-glucosidase A (Caldicellulosiruptor saccharolyticus, UniProt P10482); experiment: Inhibition of Caldocellum saccharolyticum beta-glucosidase assessed as p-nitrophenol release after 30 mins measured spectrometrically at 400 nm
Alpha-glucosidase MAL12 = Alpha-glucosidase MAL12 (Saccharomyces cerevisiae S288c, UniProt P53341); experiment: Inhibition of yeast alpha-glucosidase assessed as p-nitrophenol release after 30 mins measured at 400 nm
Beta-mannosidase = target: T3, Beta-mannosidase (Rattus norvegicus, UniProt Q4FZV0); experiment: Inhibition of rat epididymis beta-mannosidase assessed as p-nitrophenol release after 30 mins by spectrophotometry
T3 sequence (Q4FZV0 whole entry): T1 sequence (whole entry)
Procedure, shortened: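 Source was rat epididymal fluid purified from epididymis. Assayed at pH 5.2 with p-nitrophenyl-β-D-mannoside, incubated with inhibitor 30 min at 37 °C. Stopped with 400 mM Na2CO3; p-nitrophenol read at 400 nm.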

Beta-galactosidase = target: T4, Beta-galactosidase (Bos taurus, UniProt Q58D55); experiment: Inhibition of bovine liver beta-galactosidase assessed as p-nitrophenol release after 30 mins by spectrophotometry
T4 sequence (Q58D55 whole entry): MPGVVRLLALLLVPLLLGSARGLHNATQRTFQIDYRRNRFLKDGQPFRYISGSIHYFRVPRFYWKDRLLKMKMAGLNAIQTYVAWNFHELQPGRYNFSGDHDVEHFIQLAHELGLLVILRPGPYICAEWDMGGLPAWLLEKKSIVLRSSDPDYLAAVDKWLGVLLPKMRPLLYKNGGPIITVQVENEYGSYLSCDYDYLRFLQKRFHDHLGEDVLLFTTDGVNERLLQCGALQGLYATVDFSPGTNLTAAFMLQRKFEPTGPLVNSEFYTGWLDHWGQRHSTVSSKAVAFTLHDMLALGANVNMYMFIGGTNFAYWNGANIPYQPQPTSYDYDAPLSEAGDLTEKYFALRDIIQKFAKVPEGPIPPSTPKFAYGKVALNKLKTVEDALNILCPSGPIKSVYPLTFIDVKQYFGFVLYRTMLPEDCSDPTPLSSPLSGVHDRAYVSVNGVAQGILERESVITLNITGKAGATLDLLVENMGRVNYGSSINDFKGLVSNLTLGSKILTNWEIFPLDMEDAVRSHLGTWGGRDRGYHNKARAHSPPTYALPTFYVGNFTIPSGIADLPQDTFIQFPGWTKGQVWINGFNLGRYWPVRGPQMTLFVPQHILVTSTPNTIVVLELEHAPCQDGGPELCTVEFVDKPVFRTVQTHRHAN
Procedure, shortened: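 Bovine liver enzyme at pH 6.8 with the appropriate p-nitrophenyl glycoside. Incubated with inhibitor 30 min at 37 °C, quenched with 400 mM Na2CO3, and released p-nitrophenol read at 400 nm.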

[7] = target: T5, Tissue alpha-L-fucosidase (Bos taurus, UniProt Q2KIM0); experiment: Inhibition of bovine epididymis alpha-L-fucosidase assessed as p-nitrophenol release after 30 mins by spectrophotometry
T5 sequence (Q2KIM0 whole entry): T2 sequence (whole entry)
Procedure, shortened: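 Enzyme from bovine epididymis, run at pH 5.5 with the appropriate p-nitrophenyl glycoside substrate. Enzyme, substrate and inhibitor incubated together 30 min at 37 °C. Reaction stopped by adding 400 mM Na2CO3; p-nitrophenol measured spectrometrically at 400 nm.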

Penicillium decumbens = experiment: Inhibition of Penicillium decumbens alpha-L-rhamnosidase assessed as p-nitrophenol release at 1000 uM by spectrophotometry; procedure, shortened: as §1
[8] = target: T6, Beta-galactosidase (Bos taurus) (UniProt Q58D55); experiment: Inhibition of bovine liver beta-galactosidase assessed as p-nitrophenol release at 1000 uM after 30 mins by spectrophotometry; procedure, shortened: as §1
T6 sequence (whole entry): T4 sequence (Q58D55 whole entry)

[9] = target: Oligo-1,6-glucosidase IMA1 (Saccharomyces cerevisiae S288c) (UniProt P53051); experiment: Inhibition of yeast alpha-glucosidase assessed as D-glucose release at 1000 uM after 30 mins by Glucose B-test
[10] = target: Lysosomal alpha-glucosidase (Rattus norvegicus) (UniProt Q6P7A9); experiment: Inhibition of rat liver lysosome alpha-glucosidase assessed as D-glucose release at 1000 uM after 30 mins by Glucose B-test
[11] = Inhibition of rat intestinal amyloglucosidase
[12] = Inhibition of rice alpha-glucosidase assessed as D-glucose release after 10 mins by Glucose B-test; design: species or system Oryza sativa
Procedure, shortened: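 Rice enzyme with maltose as substrate at the enzyme's optimum pH. Incubation with inhibitor ran 10 min at 37 °C. Released D-glucose determined colorimetrically with a glucose test kit.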

Oligo-1,6-glucosidase IMA1 (Saccharomyces cerevisiae S288c), sequence (P53051 whole entry): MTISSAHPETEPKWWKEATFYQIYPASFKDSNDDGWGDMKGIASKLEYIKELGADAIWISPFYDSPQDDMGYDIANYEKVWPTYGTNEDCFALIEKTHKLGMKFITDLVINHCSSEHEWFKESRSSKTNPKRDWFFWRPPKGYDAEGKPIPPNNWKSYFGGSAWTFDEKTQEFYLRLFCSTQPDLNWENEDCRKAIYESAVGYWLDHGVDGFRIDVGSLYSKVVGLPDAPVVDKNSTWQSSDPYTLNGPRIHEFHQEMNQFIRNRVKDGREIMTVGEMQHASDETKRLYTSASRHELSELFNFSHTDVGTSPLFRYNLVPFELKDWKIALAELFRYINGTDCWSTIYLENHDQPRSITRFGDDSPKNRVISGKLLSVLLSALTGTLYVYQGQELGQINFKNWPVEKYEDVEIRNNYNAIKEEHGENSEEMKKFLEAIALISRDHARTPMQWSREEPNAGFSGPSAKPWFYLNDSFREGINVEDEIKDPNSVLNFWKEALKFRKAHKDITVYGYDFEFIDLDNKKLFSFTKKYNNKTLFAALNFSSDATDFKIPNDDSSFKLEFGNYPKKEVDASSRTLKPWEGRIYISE
Beta-glucosidase A, sequence (P10482 whole entry): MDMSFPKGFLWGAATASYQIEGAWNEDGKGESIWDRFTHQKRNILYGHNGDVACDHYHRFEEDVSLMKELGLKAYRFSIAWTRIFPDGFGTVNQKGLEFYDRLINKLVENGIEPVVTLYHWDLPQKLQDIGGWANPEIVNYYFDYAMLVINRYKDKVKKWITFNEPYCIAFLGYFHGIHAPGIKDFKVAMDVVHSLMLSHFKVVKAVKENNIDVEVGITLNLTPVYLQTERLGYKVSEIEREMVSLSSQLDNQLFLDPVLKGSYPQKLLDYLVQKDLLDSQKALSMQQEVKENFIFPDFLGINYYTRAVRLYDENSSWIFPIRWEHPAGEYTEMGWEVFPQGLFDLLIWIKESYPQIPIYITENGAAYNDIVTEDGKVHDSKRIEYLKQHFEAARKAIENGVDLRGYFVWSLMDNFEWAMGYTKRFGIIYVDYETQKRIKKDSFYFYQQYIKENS
Lysosomal alpha-glucosidase (Rattus norvegicus), sequence (Q6P7A9 whole entry): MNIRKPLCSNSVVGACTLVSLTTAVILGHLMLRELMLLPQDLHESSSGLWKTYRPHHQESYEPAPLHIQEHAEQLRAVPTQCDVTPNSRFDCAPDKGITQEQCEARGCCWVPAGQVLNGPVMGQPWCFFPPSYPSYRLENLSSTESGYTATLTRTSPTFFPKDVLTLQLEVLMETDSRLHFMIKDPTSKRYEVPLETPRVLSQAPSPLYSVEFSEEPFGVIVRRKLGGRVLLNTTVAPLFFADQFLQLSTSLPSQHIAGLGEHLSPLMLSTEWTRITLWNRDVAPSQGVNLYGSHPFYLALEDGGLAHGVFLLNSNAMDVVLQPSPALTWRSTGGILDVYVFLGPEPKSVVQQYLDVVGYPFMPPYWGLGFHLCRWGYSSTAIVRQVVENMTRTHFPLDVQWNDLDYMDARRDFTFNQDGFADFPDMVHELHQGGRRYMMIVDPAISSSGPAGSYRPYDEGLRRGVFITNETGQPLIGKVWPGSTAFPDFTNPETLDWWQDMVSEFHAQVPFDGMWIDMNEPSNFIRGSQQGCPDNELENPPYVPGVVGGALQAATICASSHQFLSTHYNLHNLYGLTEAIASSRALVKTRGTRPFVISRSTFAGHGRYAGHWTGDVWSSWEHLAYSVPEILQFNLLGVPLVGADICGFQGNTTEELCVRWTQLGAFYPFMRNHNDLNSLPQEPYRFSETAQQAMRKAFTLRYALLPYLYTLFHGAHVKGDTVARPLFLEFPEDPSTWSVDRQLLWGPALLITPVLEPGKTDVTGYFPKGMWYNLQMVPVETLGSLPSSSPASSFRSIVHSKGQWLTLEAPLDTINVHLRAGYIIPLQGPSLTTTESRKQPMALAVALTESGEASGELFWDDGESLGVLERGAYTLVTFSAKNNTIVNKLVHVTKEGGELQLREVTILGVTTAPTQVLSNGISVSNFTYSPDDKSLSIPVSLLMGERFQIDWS
Alpha-glucosidase MAL12, sequence (P53341 whole entry): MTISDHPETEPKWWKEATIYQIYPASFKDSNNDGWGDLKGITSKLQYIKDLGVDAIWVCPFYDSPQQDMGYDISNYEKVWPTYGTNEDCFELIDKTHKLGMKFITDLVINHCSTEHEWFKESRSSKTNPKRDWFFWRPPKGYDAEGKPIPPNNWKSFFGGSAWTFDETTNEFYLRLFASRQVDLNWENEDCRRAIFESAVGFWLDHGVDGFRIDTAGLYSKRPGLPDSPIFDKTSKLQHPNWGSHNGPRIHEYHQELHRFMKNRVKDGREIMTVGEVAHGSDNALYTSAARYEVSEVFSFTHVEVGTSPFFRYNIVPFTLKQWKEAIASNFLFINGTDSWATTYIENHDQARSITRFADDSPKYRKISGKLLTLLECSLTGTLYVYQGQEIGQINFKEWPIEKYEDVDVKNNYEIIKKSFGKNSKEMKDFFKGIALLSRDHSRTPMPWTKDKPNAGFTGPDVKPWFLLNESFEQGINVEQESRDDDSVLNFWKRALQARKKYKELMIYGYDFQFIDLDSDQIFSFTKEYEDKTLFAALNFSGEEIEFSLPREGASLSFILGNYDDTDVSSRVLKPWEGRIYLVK

Structure (SMILES) | inhibition (Oryza sativa) [%] | inhibition [5] [%] | inhibition [6] [%] | IC50 (Beta-mannosidase) [µM] | Activity (Oryza sativa) | Activity [9] | Activity [1] | Activity (Penicillium decumbens) | Activity [10] | Activity [6] | Activity [8] | further results
OC[C@H]1NC[C@@H](O)[C@H](O)[C@@H]1O | < 50 | < 50 | < 50 | – | – | – | – | – | – | – | – | inhibition [1]: < 50%; inhibition [2]: < 50%; IC50 [3]: 1.8 µM; inhibition [4]: < 50%
OCC[C@H]1N[C@H](CO)[C@@H](O)[C@@H]1O | < 50 | < 50 | – | 320 | – | – | – | – | – | – | – | inhibition [1]: < 50%; IC50 [3]: 94 µM; IC50 (Beta-glucosidase A): 350 µM; IC50 (Alpha-glucosidase MAL12): 250 µM; IC50 (Beta-galactosidase): 88 µM
OCC[C@H]1N[C@@H](CO)[C@H](O)[C@H]1O | < 50 | – | – | – | – | – | – | – | – | – | – | IC50 [7]: 840 µM; inhibition [2]: < 50%; inhibition (Penicillium decumbens): < 50%; inhibition [4]: < 50%; inhibition [8]: < 50%
OCC[C@H]1N[C@H](CO)[C@@H](O)[C@@H]1O[C@@H]1O[C@H](CO)[C@@H](O)[C@H](O)[C@@H]1O | < 50 | < 50 | – | 160 | – | – | – | – | – | – | – | IC50 [7]: 78 µM; inhibition [1]: < 50%; inhibition [2]: < 50%
C[C@@H]1CC[C@@H]2[C@H](O)[C@H](O)[C@@H](CO)N12 (relative stereo) | – | – | – | – | inactive | inactive | inactive | inactive | inactive | inactive | inactive | –
C[C@@H]1C[C@H](O)[C@@H]2[C@H](O)[C@@H](O)[C@@H](CO)N21 (relative stereo) | – | – | – | – | inactive | inactive | inactive | inactive | inactive | inactive | inactive | –
C[C@H]1CC[C@@H]2[C@H](O)[C@H](O)[C@@H](CO)N21 (relative stereo) | – | – | – | – | inactive | inactive | inactive | inactive | inactive | inactive | inactive | –
C[C@H]1CC[C@@H]2[C@H](O)[C@H](O)[C@H](CO)N21 (relative stereo) | – | – | – | – | inactive | inactive | inactive | inactive | inactive | inactive | inactive | Activity [4]: inactive
C[C@@H]1CC[C@@H]2[C@@H](O)[C@@H](O)[C@@H](CO)N12 (relative stereo) [HYACINTHACINE A5] | – | – | – | – | inactive | inactive | inactive | inactive | inactive | inactive | inactive | IC50 [11]: 110 µM
C[C@@H]1C[C@H](O)[C@@H]2[C@H](O)[C@H](O)[C@@H](CO)N21 (relative stereo) [HYACINTHACINE B5] | – | – | – | – | inactive | inactive | inactive | inactive | inactive | inactive | inactive | IC50 [11]: 110 µM
OCC(O)[C@H]1N[C@H](CO)[C@@H](O)[C@@H]1O (single isomer, unassigned) | – | < 50 | < 50 | 53 | – | – | – | – | – | – | – | IC50 [12]: 95 µM; inhibition (Penicillium decumbens): < 50%; IC50 (Beta-glucosidase A): 3.2 µM; IC50 (Alpha-glucosidase MAL12): 220 µM; IC50 (Beta-galactosidase): 4.4 µM
CC(O)[C@H]1N[C@H](CO)[C@@H](O)[C@@H]1O (single isomer, unassigned) | – | < 50 | < 50 | 35 | – | – | – | – | – | – | – | IC50 [12]: 9.2 µM; inhibition (Penicillium decumbens): < 50%; IC50 (Beta-glucosidase A): 6.7 µM; IC50 (Alpha-glucosidase MAL12): 85 µM; IC50 (Beta-galactosidase): 3.4 µM
OC[C@H]1NC[C@H](O)[C@@H](O)[C@@H]1O [DUVOGLUSTAT] | – | – | < 50 | – | – | – | – | – | – | – | – | IC50 [12]: 0.05 µM; IC50 [3]: 850 µM; inhibition [4]: < 50%; inhibition [8]: < 50%

From ChEMBL document CHEMBL1137816, “New polyhydroxylated pyrrolidine, piperidine, and pyrrolizidine alkaloids from Scilla sibirica” (J Nat Prod, 2002)
